In one experiment the target is c-Met kinase (Homo sapiens, UniProt P08581). The experiment can be described thus: Cell-free Z'-LYTE kinase assay, c-Met phosphorylation inhibition. It counts as biochemical. To be noted: for IC50: read-out: c-Met phosphorylation inhibitory IC50, various doses; for % c-Met Inhibition using Cell-Free assay (5 µM dose): single 5 µM dose. In short, it runs like this:
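Purified c-Met kinase domain, pre-phosphorylated in vitro, in a Z'-LYTE Tyr6 peptide kit. Reactions held kinase buffer, 200 µM ATP, 4 µM Tyr6 peptide, 2500 ng mL⁻¹ c-Met and test compound, run 1 h at rt. Protease development solution then added for 1 h. Read-out was the 445/520 nm fluorescence ratio. Screen at 5 µM, then various doses, N=3/dose. IC50 from non-linear regression.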

The test system of experiment [1] is MDA-MB-231 breast cancer cells. Briefly: MTT cell proliferation assay, HGF-induced, MDA-MB-231. The settings on record: 48 h. The format is cell-based, human. In short, it runs like this: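 MDA-MB-231 cells were seeded at 1×10⁴/well (6 wells/group) in RPMI-1640 with 10% FBS overnight. They were PBS-washed and treated for 48 h at 37°C in serum-free RPMI with 40 ng/mL HGF and 10 or 40 µM test compound, or DMSO vehicle. MTT 1 mg mL⁻¹ for 4 h, DMSO solubilisation, A570. Cell number came from a standard curve, and % survival was taken relative to DMSO wells.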
On the technique in general: Tetrazolium dyes change colour on reduction, which living cells bring about.

Another experiment concerns MDA-MB-231 cells. The experiment can be described thus: Wound-healing scratch assay. It counts as cell-based, human. To be noted: read-out: IC50, HGF-induced cell migration; WHA, MDA-MB-231, 24 h, 40 ng/mL HGF. In short, it runs like this: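 Scratch wounds were made with a pipette tip in overnight confluent MDA-MB-231 monolayers, then rinsed with PBS and RPMI. Test compound at various doses in serum-free medium with 40 ng/mL HGF, in triplicate, for 24 h. Cells were fixed and Giemsa-stained, and wound width measured at 0 and 24 h. % migration calculated against DMSO-treated wells, with IC50 by non-linear regression. Oleocanthal 10 µM was the positive control.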

Experiment [2] relates to MDA-MB-468 breast cancer cells. The experiment can be described thus: MTT cell proliferation assay, HGF-induced, MDA-MB-468. The format is cell-based, human. The settings on record: MDA-MB-468, various doses. In short, it runs like this:
(§1)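 MDA-MB-468, MCF-7 or BT-474 cells were seeded at 1×10⁴/well (6 wells/group) in RPMI-1640 with 10% FBS and left overnight at 37°C, 5% CO₂. After a PBS wash they got serum-free RPMI with 40 ng/mL HGF plus test compound at various doses, or DMSO (≤0.1%), for 48 h. MTT (1 mg mL⁻¹) for 4 h, formazan dissolved in DMSO, A570. IC50 by non-linear regression.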

Experiment [3] has as its system MCF-7 breast cancer cells. Briefly: MTT cell proliferation assay, HGF-induced, MCF-7. It counts as cell-based, human. The settings on record: MCF-7, various doses. In short, it runs like this: as §1
The subject of experiment [4] is BT-474 breast cancer cells. The experiment can be described thus: MTT cell proliferation assay, HGF-induced, BT-474. The format is cell-based, human. The settings on record: BT-474, various doses. Put shortly:
as §1

Where “and” joins values, the source holds several entries; their conditions need not be identical. Identical values can stand only once.

Experimental findings from PMC5628144 (Phytotherapy research : PTR, 2017) are described below.

Sequence of c-Met kinase (P08581 1078-1345 limits assumed): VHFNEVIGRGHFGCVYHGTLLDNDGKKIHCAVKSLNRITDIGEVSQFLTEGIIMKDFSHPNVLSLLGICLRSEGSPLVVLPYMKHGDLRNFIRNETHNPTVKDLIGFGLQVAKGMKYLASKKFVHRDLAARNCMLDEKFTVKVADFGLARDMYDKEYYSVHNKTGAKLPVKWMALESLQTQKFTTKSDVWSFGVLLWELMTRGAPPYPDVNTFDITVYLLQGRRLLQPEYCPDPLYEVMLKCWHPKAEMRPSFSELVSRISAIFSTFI

For `C[C@@H]1O[C@@H](OC(=O)/C=C/c2ccc(O)cc2)[C@H](OC(=O)/C=C/c2ccc(O)c(O)c2)[C@H](O)[C@H]1O` (relative stereo) [Compound 9, 1-O-trans-p-coumaroyl-2-O-trans-caffeoyl-α-L-rhamnopyranose], the IC50 on c-Met kinase was found to be 2.5 µM; with MDA-MB-231 cells, 0.98 µM. The “% Survival Inhibition” value in experiment [1] (10 µM) is 50% and 51.3%; in experiment [1] (40 µM), 80% and 79.3%. Also, the HGF-induced proliferation entry in experiment [2], in experiment [3] and in experiment [4] was “dose-dependent suppression” throughout.

On to `C[C@@H]1O[C@@H](OC(=O)/C=C/c2ccc(O)cc2)[C@H](O)[C@H](OC(=O)/C=C/c2ccc(O)c(O)c2)[C@H]1O` (relative stereo) [Compound 10, 1-O-trans-p-coumaroyl-3-O-trans-caffeoyl-α-L-rhamnopyranose], for which the IC50 was found to be 12.7 µM on c-Met kinase and 8.1 µM in the experiment with MDA-MB-231 cells. For the same molecule, the “% c-Met Inhibition using Cell-Free assay (5 µM dose)” value on c-Met kinase is recorded as 38.8%. Also, the “% Survival Inhibition” value in experiment [1] (10 µM) is 28% and 28.2%; in experiment [1] (40 µM), 49% and 49.2%.

For the molecule `COc1ccc(/C=C/C(=O)O[C@@H]2[C@@H](O)[C@@H](O)[C@H](O[C@H]3[C@@H]4C=CO[C@@H](O[C@@H]5O[C@H](CO)[C@@H](O)[C@H](O)[C@H]5O)[C@@H]4[C@@]4(CO)O[C@@H]34)O[C@H]2C)cc1` [Compound 8, 6-O-α-L-(4”-O-p-methoxycinnamoyl) rhamnopyranosylcatalpol], the IC50 was 6.9 µM at c-Met kinase and 13.5 µM in the experiment with MDA-MB-231 cells. Further, the “% c-Met Inhibition using Cell-Free assay (5 µM dose)” value at c-Met kinase is given as 56.7%. The “% Survival Inhibition” value is 32% in experiment [1] (10 µM); 61% and 61.3% in experiment [1] (40 µM).

For premnoside G [Compound 5], the “% c-Met Inhibition using Cell-Free assay (5 µM dose)” value on c-Met kinase worked out at 0%. Further, the “% Survival Inhibition” value in experiment [1] (40 µM) is given as 20%.

As for premnoside B [Compound 6], on c-Met kinase, the “% c-Met Inhibition using Cell-Free assay (5 µM dose)” value came out at 0%. Further, the “% Survival Inhibition” value in experiment [1] (10 µM) is 10%; in experiment [1] (40 µM) it was 13%.

As to “6-O-α-L-(3″-O-trans-p-coumaroyl-4″-O-trans-caffeoyl)-rhamnopyrano-sylcatalpol [Compound 3]”, on c-Met kinase, the “% c-Met Inhibition using Cell-Free assay (5 µM dose)” value is on record as 10.9%. The “% Survival Inhibition” value was 27% in experiment [1] (10 µM) and 30% in experiment [1] (40 µM).

In the case of premnoside E [Compound 4], the “% c-Met Inhibition using Cell-Free assay (5 µM dose)” value at c-Met kinase worked out at 0%. In addition, the “% Survival Inhibition” value in experiment [1] (40 µM) was 7%.

`C[C@@H]1O[C@@H](O[C@H]2[C@@H]3C=CO[C@@H](O[C@@H]4O[C@H](CO)[C@@H](O)[C@H](O)[C@H]4O)[C@@H]3[C@@]3(CO)O[C@@H]23)[C@H](O)[C@H](OC(=O)/C=C/c2ccc(O)cc2)[C@H]1OC(=O)/C=C/c1ccc(O)cc1` (relative stereo) [Compound 1, 6-O-α-L-(3″,4″-di-O-trans-p-coumaroyl) rhamnopyranosylcatalpol]: the “% c-Met Inhibition using Cell-Free assay (5 µM dose)” value at c-Met kinase is given as 0%. Further, the “% Survival Inhibition” value in experiment [1] (40 µM) came out at 26%.

Consider premnoside C [Compound 7], for which, on c-Met kinase, the “% c-Met Inhibition using Cell-Free assay (5 µM dose)” value worked out at 0%. For the same molecule, the “% Survival Inhibition” value in experiment [1] (10 µM) was 13%; in experiment [1] (40 µM), 18%.

`COc1ccc(C=CC(=O)OC2C(C)OC(OC3C4C=COC(OC5OC(CO)C(O)C(O)C5O)C4C4(CO)OC34)C(O)C2OC(=O)C=Cc2ccc(OC)cc2)cc1` [Compound 2, 6-O-α-L-(3″,4″-di-O-trans-p-methoxycinnamoyl)-rhamnopyranosylcatalpol]: the “% c-Met Inhibition using Cell-Free assay (5 µM dose)” value on c-Met kinase was 0%. Also, in experiment [1] (40 µM), the “% Survival Inhibition” value was 17%.
